Source: ChEMBL document CHEMBL1671763, “Nasal carriage of methicillin-resistant and methicillin-sensitive strains of Staphylococcus sciuri in the Indonesian population” (2010)

What was measured:
Assay type in all cases: functional
Mammaliicoccus sciuri [1] = assay: Antimicrobial activity against mecA-deficient Staphylococcus sciuri assessed as resistant isolates
How it was run: (§1)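 Nasal S. sciuri isolates from the Indonesian population, grouped by presence of the S. aureus mecA and S. sciuri mecA genes. Susceptibility to the additional antibiotics was tested on the automated Vitek 2 system (AST-P549 card), and the number of resistant isolates in each group was counted.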

Mammaliicoccus sciuri [2] = assay: Antimicrobial activity against mecA-deficient Staphylococcus sciuri harboring staphylococcus aureus mecA gene assessed as resistant isolates; how it was run: as §1
Mammaliicoccus sciuri [3] = assay: Antimicrobial activity against mecA-positive Staphylococcus sciuri harboring staphylococcus aureus mecA gene assessed as resistant isolates; how it was run: as §1
Mammaliicoccus sciuri [4] = assay: Antimicrobial activity against mecA-positive Staphylococcus sciuri assessed as resistant isolates; how it was run: as §1

Row | Compound | Activity (Mammaliicoccus sciuri [1]) [%] | Activity (Mammaliicoccus sciuri [2]) [%] | Activity (Mammaliicoccus sciuri [3]) [%] | Activity (Mammaliicoccus sciuri [4]) [%]
1 | CC(=O)O[C@H]1C[C@@]2(C)[C@@H](C[C@@H](O)[C@H]3[C@@]4(C)CC[C@@H](O)[C@@H](C)[C@@H]4CC[C@@]32C)/C1=C(\CCC=C(C)C)C(=O)O [FUSIDIC ACID] | 55.6 | 44.4 | 69.2 | 60
2 | CN[C@H](CC(C)C)C(=O)N[C@H]1C(=O)N[C@@H](CC(N)=O)C(=O)N[C@H]2C(=O)N[C@H]3C(=O)N[C@H](C(=O)N[C@H](C(=O)O)c4cc(O)cc(O)c4-c4cc3ccc4O)[C@H](O)c3ccc(c(Cl)c3)Oc3cc2cc(c3O[C@@H]2O[C@H](CO)[C@@H](O)[C@H](O)[C@H]2O[C@H]2C[C@](C)(N)[C@H](O)[C@H](C)O2)Oc2ccc(cc2Cl)[C@H]1O [VANCOMYCIN] | 0 | 0 | 0 | 0
3 | CO[C@H]1/C=C/O[C@@]2(C)Oc3c(C)c(O)c4c(O)c(c(/C=N/N5CCN(C)CC5)c(O)c4c3C2=O)NC(=O)/C(C)=C\C=C\[C@H](C)[C@H](O)[C@@H](C)[C@@H](O)[C@@H](C)[C@H](OC(C)=O)[C@@H]1C [RIFAMPIN] | 0 | 11.1 | 15.4 | 0
4 | GENTAMICIN | 0 | 55.5 | 38.5 | 0
5 | CN(C)[C@@H]1C(O)=C(C(N)=O)C(=O)[C@@]2(O)C(O)=C3C(=O)c4c(O)cccc4[C@@](C)(O)[C@H]3C[C@@H]12 [TETRACYCLINE] | 11.1 | 77.8 | 46.2 | 5
6 | CC[C@H]1OC(=O)[C@H](C)[C@@H](O[C@H]2C[C@@](C)(OC)[C@@H](O)[C@H](C)O2)[C@H](C)[C@@H](O[C@@H]2O[C@H](C)C[C@H](N(C)C)[C@H]2O)[C@](C)(O)C[C@@H](C)C(=O)[C@H](C)[C@@H](O)[C@]1(C)O [ERYTHROMYCIN] | 0 | 33.3 | 23.1 | 0
7 | CCn1cc(C(=O)O)c(=O)c2cc(F)c(N3CCNCC3)cc21 [NORFLOXACIN] | 0 | 66.7 | 15.4 | 0
